Assay results of several laboratories.
Compare with care: the assays were run in different laboratories.
Target: NUAK family SNF1-like kinase 2 (NUAK2, Homo sapiens, UniProt Q9H093)
One construct used (Q9H093 1-628): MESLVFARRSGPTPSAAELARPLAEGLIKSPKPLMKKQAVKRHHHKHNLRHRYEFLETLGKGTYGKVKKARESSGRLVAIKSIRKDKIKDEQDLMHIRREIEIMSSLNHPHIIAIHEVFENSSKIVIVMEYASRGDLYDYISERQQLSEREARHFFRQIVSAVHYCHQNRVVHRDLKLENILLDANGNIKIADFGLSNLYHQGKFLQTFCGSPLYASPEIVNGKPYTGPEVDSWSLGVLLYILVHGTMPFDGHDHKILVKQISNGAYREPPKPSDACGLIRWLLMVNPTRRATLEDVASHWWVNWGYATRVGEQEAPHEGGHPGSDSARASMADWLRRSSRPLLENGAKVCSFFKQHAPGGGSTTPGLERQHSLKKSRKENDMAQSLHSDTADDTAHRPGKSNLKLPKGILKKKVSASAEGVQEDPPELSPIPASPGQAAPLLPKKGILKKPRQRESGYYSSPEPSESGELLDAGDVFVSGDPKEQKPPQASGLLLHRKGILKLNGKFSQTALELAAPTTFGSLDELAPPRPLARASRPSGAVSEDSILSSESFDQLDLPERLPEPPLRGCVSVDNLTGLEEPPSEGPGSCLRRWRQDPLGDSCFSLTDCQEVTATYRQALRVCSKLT

| Structure (SMILES) | observed | method | tested at | remaining binding [%] |
| --- | --- | --- | --- | --- |
| N#Cc1ccccc1CSc1nnc2c(n1)[nH]c1ccccc12 | binding | competition with immobilised ligand | 10 µM | 93 |
| CO[C@@H](C)c1c(Nc2ccc([C@@H](N(C)C(=O)C3CCS(=O)(=O)CC3)C(F)(F)F)cc2)cnc2cc(Cl)nn12 | cell-free assay | competition with immobilised ligand | 1 µM | 100 |
| CCN1CCN(Cc2ccc(C(=O)Nc3ccc(C)c(Oc4ccc5c(c4)CC(=O)N5)c3)cc2C(F)(F)F)CC1 | binding | competition with immobilised ligand | 1 µM | 100 |
| O=C(c1ccc(Nc2nccc(-c3cc4ccccc4s3)n2)cc1)N1CCC(N2CCCC2)CC1 | binding | competition with immobilised ligand | 1 µM | 7.6 |
| CCCCN(CCCC)C(=O)CN1C[C@@H](c2cc(OC)c3c(c2)OCO3)[C@H](C(=O)O)[C@H]1CC(C)(C)CCC | cell-free assay | competition with immobilised ligand | 1 µM | 100 |
| C[C@@H]1CCN(c2nccc(-c3cnn4ncccc34)n2)C1 | binding |  | 1 µM | 74 |
| COc1cnc(Nc2cccc(S(N)(=O)=O)c2)nc1N1CCN(c2ccccc2)CC1 | binding | competition with immobilised ligand | 1 µM | 62 |
| CNCc1ccccc1-c1csc([C@H](C)Nc2nc(C)nc3cc(OC)c(OC)cc23)c1 | cell-free assay | competition with immobilised ligand | 1 µM | 100 |
| CN(C)c1ncc(F)c(-c2cnn3ncccc23)n1 | binding |  | 1 µM | 80 |
| COc1cc(-c2cn(C3CCc4ccccc4N(CC(F)(F)F)C3=O)nn2)ccc1-n1ccc(C)n1 (stereo not shown) | cell-free assay | competition with immobilised ligand | 1 µM | 88 |
| O=C(NCCCN1CCOCC1)c1ccc(Nc2ncc(Cl)c(-c3ccc(Cl)s3)n2)cc1 | binding | competition with immobilised ligand | 1 µM | 0.85 |
| CN(C)c1nccc(-c2cnn3ncccc23)n1 | binding |  | 1 µM | 100 |
| COc1cccc(CNC(=O)c2nc3scc(COCc4ccc(C(=O)O)cc4)c3c(=O)[nH]2)c1 | cell-free assay | competition with immobilised ligand | 1 µM | 76.4 |
| c1cncc(-c2cccc(Nc3nccc(NC4CCCCC4)n3)c2)c1 | binding | competition with immobilised ligand | 10 µM | 17 |
| COc1ncc2cc3ccccc3nc2c1C#N | cell-free assay | competition with immobilised ligand | 5 µM | 100 |
| CN(CCCC(F)(F)F)c1nccc(-c2cnn3ncccc23)n1 | binding |  | 1 µM | 92 |
| Nc1ncc2c(n1)-c1c([nH]c3ccc(C#CC4CC4)cc13)CCCC2 | binding | competition with immobilised ligand | 1 µM | 92 |
| C[C@@H]1CN(c2ccc3ncc(-c4ccc5[nH]nc(C6CC6)c5c4)n3n2)C[C@H](C)O1 | binding | competition with immobilised ligand | 50 nM | 89 |
| O=C(NCCCN1CCOCC1)c1ccc(Nc2nccc(-c3cc4ccccc4s3)n2)cc1 | binding | competition with immobilised ligand | 1 µM | 26 |
| O=C(NCC1CCOCC1)c1n[nH]cc1NC(=O)c1c(F)cccc1F | binding | competition with immobilised ligand | 1 µM | 70 |
| N[C@@H]1CCN(c2nccc(-c3cnn4ncccc34)n2)C1 | binding |  | 1 µM | 100 |
| O=C(O)[C@H]1[C@H](Cn2nnc3ccccc3c2=O)CC[C@@H]1C(=O)c1ccc(OCCC2CCOCC2)cc1 | cell-free assay | competition with immobilised ligand | 1 µM | 100 |
